GRK2 aptamer HTS – compounds blocking aptamer binding on GRK2 – biochemical, human GRK2, bead flow cytometry, HTS, primary screen | actives 0.59% (n = 330,000) | AID 488847, 2010 | FAM-aptamer displacement from GRK2 | Beta-adrenergic receptor kinase 1 (Homo sapiens), P25098 | inhibition of aptamer binding, % at 10 µM;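 active = inhibition of aptamer binding above 40%, roughly 3 SD of noise, on plates passing a quality check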;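 also: median bead fluorescence of bound FAM aptamer so fluorescent compounds give negative values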
core dimer inh – inhibitors of HCV core protein dimerization, primary screen, biochemical, TR-FRET, high-throughput; AID 1899, 2009; TR-FRET GST/Flag-core106 dimerization, 1536-well; inhibition, % at 5 µM; actives 0.33% (n = 300,000);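 active = inhibition above the mean of all tested compounds plus 3 SD, set per screening campaign, cut at about 45% in these data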
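System: GST/Flag-tagged HCV core106 proteins. Incubation: compound-protein-antibody incubation 4 h at 22.5 °C. Technique: HTRF with 340 nm excitation, 617/671 nm emission. Medium: KF-containing HEPES buffer, pH 7.45, DTT, CHAPS, BSA. Read-out: inhibition (%) from 671 over 617 nm ratio. Also added: Eu(K)-anti-GST 90 ng/mL plus XL665-anti-Flag 1 µg/mL.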
NS3 helicase inh – inhibitors of HCV NS3 helicase, primary screen, biochemical, Cy5 molecular beacon fluorescence; NS3 helicase DNA unwinding; inhibition, % at 10.9 µM; actives 0.56% (n = 290,000); AID 1800, 2009; Hepatitis C virus NS3 helicase;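 active = inhibition above the mean of all tested compounds plus 3 SD, set per campaign, cut at about 35% in these data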
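System: Hepatitis C virus NS3 helicase domain fragment enzyme | Reagent: Annealed dual-labelled DNA beacon duplex, ATP-started | Compound dosing: 10.9 µM single point, 0.8% DMSO | Incubation: 1 h reaction at 25 °C, ATP-initiated | Technique: Cy5 fluorescence | Evaluation: Percent inhibition from t60/t0 fluorescence ratio | Benchmarks: Low DMSO, high thioflavine S at 110 µM | Replication: Singlicate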
DAGLB inhibitor – DAGLB lipase inhibitors, primary screen, biochemical, fluorescence, HTS | HEK293T DAGLB membrane lysate, EnzChek fluorogenic substrate | Diacylglycerol lipase-beta (Homo sapiens), Q8NCG7 | inhibition, % at 5.17 µM | actives 0.059% (n = 340,000); in the data active = inhibition above about 34%
Target sequence (Q8NCG7 whole entry, looked up): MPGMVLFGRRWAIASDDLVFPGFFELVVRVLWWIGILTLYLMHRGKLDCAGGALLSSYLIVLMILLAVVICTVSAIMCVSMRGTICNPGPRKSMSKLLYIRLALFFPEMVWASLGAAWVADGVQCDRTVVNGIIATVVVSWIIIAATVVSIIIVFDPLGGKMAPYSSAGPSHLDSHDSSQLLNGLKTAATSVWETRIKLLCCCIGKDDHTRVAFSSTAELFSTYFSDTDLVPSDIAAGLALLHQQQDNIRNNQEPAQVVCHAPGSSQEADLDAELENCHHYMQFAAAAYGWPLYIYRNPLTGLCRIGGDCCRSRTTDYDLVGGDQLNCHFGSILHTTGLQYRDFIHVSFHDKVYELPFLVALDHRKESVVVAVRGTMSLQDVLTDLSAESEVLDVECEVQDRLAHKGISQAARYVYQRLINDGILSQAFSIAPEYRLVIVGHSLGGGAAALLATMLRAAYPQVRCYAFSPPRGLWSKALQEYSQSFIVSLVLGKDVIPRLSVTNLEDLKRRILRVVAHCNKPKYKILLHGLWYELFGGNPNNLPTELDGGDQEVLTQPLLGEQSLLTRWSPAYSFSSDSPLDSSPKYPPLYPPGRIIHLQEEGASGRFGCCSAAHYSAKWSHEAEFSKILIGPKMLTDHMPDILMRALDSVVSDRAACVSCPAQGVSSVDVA
GPR7 antagonist – GPR7 receptor antagonists, primary screen, cell-based, fluorescence, single concentration. GPR7-expressing cells, fluorescence antagonist assay. AID 1861, 2009. inhibition, % at 4.4 µM. actives 1.1% (n = 290,000); in the data active = inhibition above about 16%, passing the limit was not always enough;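 also: cells stimulated with the agonist NPW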
DNA FID counter-1 – compounds displacing fluorescent DNA intercalator, primary screen, artefact control for HCV NS3 helicase inhibitor project, biochemical, FID fluorescence | actives 0.17% (n = 290,000) | AID 1845, 2009 | DNA fluorescent intercalator displacement | inhibition, % at 7.9 µM;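 also: higher means more ethidium bromide displaced from hairpin DNA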
NS3 helicase cf – HCV NS3 helicase inhibitors, retest, confirmation, biochemical, Cy5 molecular beacon fluorescence, triplicate; shares compounds with NS3 helicase inh; NS3 helicase DNA unwinding; inhibition, % at 10.9 µM; actives 31% (n = 1,600); AID 1943, 2009;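 active = inhibition above the mean of all tested compounds plus 3 SD, cutoff set per campaign, cut at about 36% in these data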
DNA FID counter-2 – compounds displacing fluorescent DNA intercalator, artefact control for HCV NS3 helicase inhibitor project, biochemical, FID fluorescence, triplicate. AID 1945, 2009. inhibition, % at 7.9 µM. shares compounds with NS3 helicase inh. actives 4% (n = 1,600). DNA fluorescent intercalator displacement;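 also: higher means more displacement of ethidium bromide from the DNA hairpin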
DNA FID DR – compounds displacing fluorescent intercalator from DNA, dose response, counter-screen for HCV NS3 helicase inhibitor project, biochemical, fluorescence; shares compounds with NS3 helicase inh; IC50, µM; fluorescent intercalator displacement from DNA; 120 tested, under 10 active; call rule not given here
Of the large screens only hits and unclear results are named; the others gave an inactive call (follow-up assays come after a bar, where shown). Most compounds without a hit are left out; they make up all but 2.2% or so of the library. Rule as the data show it, unless noted: active = inhibition above about 37%; inactive = the rest.

NS(=O)(=O)c1ccc(CNS(=O)(=O)c2ccc3ccccc3c2)cc1	none
CC(Oc1ccc2c(-c3ccccc3)cc(=O)oc2c1)C(=O)NC(Cc1c[nH]c2ccc(O)cc12)C(=O)O (stereo unspecified)	NS3 helicase inh 40.9 | NS3 helicase cf 39.4 | DNA FID counter-2 inactive
Cc1ccc(C23CC4CC(CC(C(=O)N(C)C)(C4)C2)C3)cc1	none
CCCOc1ccc(C2C(C(=O)c3ccc(C)o3)=C(O)C(=O)N2Cc2ccco2)cc1OCC (stereo unspecified)	NS3 helicase inh 36.8 | NS3 helicase cf 54.8 | DNA FID counter-2 inactive | DNA FID DR inactive
CCc1ccc(/C=C/C(=O)C2C(=O)c3ccccc3C2=O)cc1	NS3 helicase inh 38 | NS3 helicase cf inactive | DNA FID counter-2 inactive
COc1ccc(/C=C2\OC(=S)N(C)C2=O)cc1	none
COc1ccccc1/C=C1\SC(=S)N(NS(=O)(=O)c2ccc(C)cc2)C1=O	NS3 helicase inh 41 | NS3 helicase cf 71 | DNA FID counter-2 inactive
COc1cccc(NC(=O)CCC(=O)Nc2ccc3nc(N4CCOCC4)cc(C)c3c2)c1	none
O=C(CN(Cc1ccccc1Cl)C(=O)c1csnn1)NC1CCCC1	none
C/C(CC(=O)Nc1ccc(Cl)c(C(F)(F)F)c1)=N\NC(=O)c1cccc(O)c1	none
Cc1ccc(N(CC(O)Cn2c3ccccc3c3ccccc32)S(C)(=O)=O)c(C)c1 (stereo unspecified)	none
CCN(CC)S(=O)(=O)c1cccc(C(=O)N/N=C/c2ccc(O)c(O)c2O)c1	NS3 helicase inh 45.1 | NS3 helicase cf 76.4 | DNA FID counter-2 inactive | DNA FID DR inactive
COc1ccc(C2=NN(c3ccc(C=O)cc3)C(c3ccccc3)C2)cc1 (stereo unspecified)	none (no result: DAGLB inhibitor)
O=C1C(=C(O)c2ccccc2)C(=O)c2ccccc21	none
Cc1cccc(NC(=O)CCS(=O)(=O)c2ccc(Br)cc2)c1	none
CCCCCOC(=O)c1[nH]c2c(c1C)C(=O)CC(c1ccco1)C2 (stereo unspecified)	NS3 helicase inh 41 | NS3 helicase cf inactive | DNA FID counter-2 inactive
O=C(Nc1ccc(N2CCCCC2)c(Cl)c1)c1ccc(N2CCOCC2)c([N+](=O)[O-])c1	none
O=C(CC1SC(=O)N(c2ccccc2)C1=O)Nc1ccccc1 (stereo unspecified)	NS3 helicase inh 38 | NS3 helicase cf inactive | DNA FID counter-2 inactive
O=C(Nc1cccc(Cl)c1)c1nc[nH]c1C(=O)Nc1ccccc1F	none (no result: GRK2 aptamer HTS, core dimer inh, NS3 helicase inh, GPR7 antagonist, DNA FID counter-1)
COc1cccc(C2C(C(=O)c3cc4ccccc4o3)=C(O)C(=O)N2c2cc(C)on2)c1 (stereo unspecified)	NS3 helicase inh 41.2 | NS3 helicase cf 105.1 | DNA FID counter-2 inactive
CN(C)S(=O)(=O)c1cccc(NC(=S)N/N=C/c2ccc(O)c(O)c2O)c1	NS3 helicase inh 40.6 (no result: GRK2 aptamer HTS, core dimer inh) | NS3 helicase cf inactive | DNA FID counter-2 50.0
O=C(c1ccco1)[C@@H]1[C@@H]2C(=O)N(c3ccc(F)cc3)C(=O)[C@@H]2C2c3ccccc3C=CN21 (stereo partly specified)	NS3 helicase inh 43 (no result: DAGLB inhibitor) | NS3 helicase cf inactive | DNA FID counter-2 inactive
COc1ccc(C(=O)C2CCCN(Cc3cccn3-c3ccccn3)C2)c(OC)c1 (stereo unspecified)	none
COc1ccccc1NC(=O)Cn1cnc2c(nnn2-c2ccc(C)cc2)c1=O	none
Cc1cc(-c2csc(NCc3ccccc3)n2)c(C)n1C	none (no result: GRK2 aptamer HTS, core dimer inh)
CC(OC(=O)C1=COCCO1)C(=O)Nc1ncc(Cl)cc1Cl (stereo unspecified)	none (no result: GRK2 aptamer HTS, core dimer inh, NS3 helicase inh, GPR7 antagonist, DNA FID counter-1)
COc1ccc2[nH]c3c(C)c4ccncc4c(C)c3c2c1	NS3 helicase inh 42.4, DNA FID counter-1 77.1 | NS3 helicase cf 111.8 | DNA FID counter-2 90.1
OCCC1CN(Cc2cccc3c2OCO3)CCN1Cc1ccccc1 (stereo unspecified)	none
O=C1CC(=O)N(c2ccccc2)N1c1ccccc1	NS3 helicase inh 38 | NS3 helicase cf inactive | DNA FID counter-2 inactive
CC[C@@H](C)[C@H](NC(=O)Cc1c(C)c2c(cc(C)c3c(C)c(C)oc32)oc1=O)C(=O)O	NS3 helicase inh 36.7 (no result: core dimer inh) | NS3 helicase cf inactive | DNA FID counter-2 inactive
Cn1cccc1Cc1nnc(SCC(=O)NCC2CCCO2)n1CCc1ccccc1 (stereo unspecified)	none
Cc1cc(O)c(C(=O)/C=C/c2ccccc2)c(=O)o1	NS3 helicase inh 43 (no result: core dimer inh) | NS3 helicase cf inactive | DNA FID counter-2 inactive
CN(C)c1ccc(N2CN=C3SCC(=O)N3C2)cc1	NS3 helicase inh 59.1 | NS3 helicase cf inactive | DNA FID counter-2 inactive
O=C(NC1CCCCC1)c1nn2c(C(F)(F)F)cc(-c3ccco3)nc2c1Br	none
O=C(N/N=C/c1cc(Br)c(Br)o1)c1ccc2c(c1)OCCO2	NS3 helicase inh 37 | NS3 helicase cf inactive | DNA FID counter-2 inactive
CC1CCC(NCCNC(=O)c2ccco2)CC1 (stereo unspecified)	none
CN(C(=O)C=Cc1ccco1)c1ccccc1	none (no result: GRK2 aptamer HTS, core dimer inh, NS3 helicase inh, GPR7 antagonist, DNA FID counter-1)
CCN(CC)S(=O)(=O)c1ccc(NC(=O)c2ccccc2N(C)S(C)(=O)=O)cc1	none
CCCCCOc1ccc(N2C(=O)CC(N(O)c3ccccc3)C2=O)cc1 (stereo unspecified)	NS3 helicase inh 45 | NS3 helicase cf inactive | DNA FID counter-2 inactive
COc1ccc(CC(=O)Nc2cc(=O)n(C)c(=O)n2C)cc1	NS3 helicase inh 56 | NS3 helicase cf inactive | DNA FID counter-2 inactive
O=C1c2ccccc2C(=O)N1CCCN1CCN(CCCN2C(=O)c3ccccc3C2=O)CC1	none (no result: GRK2 aptamer HTS, core dimer inh, DAGLB inhibitor)
CCc1ccc(C2CC(=O)N3CN(c4ccccc4)CSC3=C2C#N)cc1 (stereo unspecified)	NS3 helicase inh 44 | NS3 helicase cf inactive | DNA FID counter-2 inactive
Cn1cccc1Cc1nnc(SCC(=O)NCc2ccco2)n1-c1ccc(F)cc1	NS3 helicase inh 39.0 | NS3 helicase cf inactive | DNA FID counter-2 inactive
O=C1CC(c2ccco2)CC(O)=C1C=Nc1cc(Cl)ccc1O (stereo unspecified)	NS3 helicase inh 42.5 | NS3 helicase cf inactive | DNA FID counter-2 inactive
